ChEMBL document CHEMBL2321857, “Synthesis, topoisomerase-targeting activity and growth inhibition of lycobetaine analogs” (Bioorg Med Chem, 2013)
Calls of active or inactive are those of the source. The calls are words filed in the database; no cut-off is given here.

Key:
[1] = molecular target: DNA topoisomerase 2-beta (Homo sapiens) (UniProt Q02880); test: Inhibition of human recombinant topoisomerase 2beta-mediated decatenation of kDNA at 30 uM after 60 mins by ethidium bromide staining based gel electrophoresis analysis
Procedure, shortened: (§1)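 Recombinant human topo IIα or IIβ (40 ng) was incubated with 200 ng Crithidia kDNA. Buffer: 50 mM Tris/HCl pH 7.9, 120 mM KCl, 10 mM MgCl2, 1 mM ATP, 0.5 mM DTT, 0.5 mM EDTA, 0.03 mg/mL BSA. Incubation 60 min at 37 °C. Stopped with proteinase K/SDS, digested 30 min, run on 1% agarose and stained with ethidium bromide. Decatenated minicircle signal as T/C% vs DMSO; three experiments.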

[2] = molecular target: DNA topoisomerase 2-alpha (Homo sapiens) (UniProt P11388); test: Inhibition of human recombinant topoisomerase 2alpha-mediated decatenation of kDNA at 50 uM after 60 mins by ethidium bromide staining based gel electrophoresis analysis; procedure, shortened: as §1
[3] = molecular target: T1, DNA topoisomerase 1 (Homo sapiens) (UniProt P11387); test: Inhibition of human recombinant topoisomerase 1-mediated relaxation of supercoiled pUC18 plasmid DNA in human MCF7 cells nuclear extracts at 10 uM after 30 mins by ethidium bromide staining based gel electrophoresis analysis; format: cell-free
T1 sequence (whole entry): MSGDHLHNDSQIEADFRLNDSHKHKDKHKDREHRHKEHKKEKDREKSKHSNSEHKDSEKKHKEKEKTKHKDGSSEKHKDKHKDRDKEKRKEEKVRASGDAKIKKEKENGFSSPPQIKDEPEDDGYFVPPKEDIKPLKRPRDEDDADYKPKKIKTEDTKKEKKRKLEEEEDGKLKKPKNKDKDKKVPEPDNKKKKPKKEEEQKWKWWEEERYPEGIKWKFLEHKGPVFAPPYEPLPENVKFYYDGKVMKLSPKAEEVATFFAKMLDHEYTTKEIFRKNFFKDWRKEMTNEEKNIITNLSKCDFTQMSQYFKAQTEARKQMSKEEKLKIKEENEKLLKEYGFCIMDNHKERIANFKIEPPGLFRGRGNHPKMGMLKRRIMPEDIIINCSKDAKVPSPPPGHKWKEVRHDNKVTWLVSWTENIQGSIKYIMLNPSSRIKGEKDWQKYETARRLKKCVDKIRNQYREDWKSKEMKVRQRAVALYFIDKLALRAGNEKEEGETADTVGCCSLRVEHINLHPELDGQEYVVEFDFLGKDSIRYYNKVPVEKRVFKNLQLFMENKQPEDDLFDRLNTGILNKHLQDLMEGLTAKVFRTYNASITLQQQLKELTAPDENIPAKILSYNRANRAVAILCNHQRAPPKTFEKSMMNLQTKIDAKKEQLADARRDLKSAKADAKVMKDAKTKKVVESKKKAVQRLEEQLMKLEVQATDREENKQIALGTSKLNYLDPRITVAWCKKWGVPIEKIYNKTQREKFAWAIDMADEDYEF
Procedure, shortened: (§2)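 Topo I activity came from MCF-7 nuclear extract (0.3 µL) acting on 250 ng supercoiled pUC18. Buffer: 10 mM Tris/HCl pH 7.9, 50 mM KCl, 10 mM MgCl2, 0.5 mM DTT, 0.5 mM EDTA, 0.03 mg/mL BSA, no ATP. Incubation 30 min at 37 °C. Stopped with SDS, then proteinase K digest. Run on 1% agarose TAE gel and stained with ethidium bromide afterward. Scored as lowest inhibiting concentration from 10, 30, 50 or 100 µM.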

[4] = Growth inhibition of human GXF251L cells after 72 hrs by SRB assay; format: functional; settings: GXF 251L
Procedure, shortened: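 GXF251L gastric xenograft-derived cells in RPMI-1640 with 10% FCS were seeded at 6000 cells/well and grown 24 h. They were then exposed 72 h in serum-containing medium with 1% DMSO final. Cells were fixed with TCA for 1 h at 4 °C and stained with 0.4% SRB. Dye was dissolved in 10 mM Tris pH 10.5 and read at 570 nm. IC50 vs DMSO control; three independent experiments.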

[5] = molecular target: DNA topoisomerase 2-beta (Homo sapiens) (UniProt Q02880); test: Inhibition of human recombinant topoisomerase 2beta-mediated decatenation of kDNA up to 50 uM after 60 mins by ethidium bromide staining based gel electrophoresis analysis; procedure, shortened: as §1
[6] = molecular target: DNA topoisomerase 2-alpha (Homo sapiens) (UniProt P11388); test: Inhibition of human recombinant topoisomerase 2alpha-mediated decatenation of kDNA up to 50 uM after 60 mins by ethidium bromide staining based gel electrophoresis analysis; procedure, shortened: as §1
[7] = molecular target: T1, DNA topoisomerase 1 (Homo sapiens); test: Inhibition of human recombinant topoisomerase 1-mediated relaxation of supercoiled pUC18 plasmid DNA in human MCF7 cells nuclear extracts at 100 uM after 30 mins by ethidium bromide staining based gel electrophoresis analysis; format: cell-free; procedure, shortened: as §2
[8] = molecular target: DNA topoisomerase 2-beta (Homo sapiens) (UniProt Q02880); test: Inhibition of human recombinant topoisomerase 2beta-mediated decatenation of kDNA at 100 uM after 60 mins by ethidium bromide staining based gel electrophoresis analysis; procedure, shortened: as §1
[9] = molecular target: DNA topoisomerase 2-alpha (Homo sapiens) (UniProt P11388); test: Inhibition of human recombinant topoisomerase 2alpha-mediated decatenation of kDNA at 100 uM after 60 mins by ethidium bromide staining based gel electrophoresis analysis; procedure, shortened: as §1
[10] = molecular target: T1, DNA topoisomerase 1 (Homo sapiens); test: Inhibition of human recombinant topoisomerase 1-mediated relaxation of supercoiled pUC18 plasmid DNA in human MCF7 cells nuclear extracts at 50 uM after 30 mins by ethidium bromide staining based gel electrophoresis analysis; format: cell-free; procedure, shortened: as §2
[11] = molecular target: T1, DNA topoisomerase 1 (Homo sapiens); test: Stabilization of topoisomerase 1/DNA complex in human A431 cells; format: cell-based; settings: A-431
Procedure, shortened: (§3)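 A431 cells were grown 72 h, then treated 1 h serum-free (10–100 µM; 1% DMSO control). Cells were lysed in sarkosyl TE buffer, and lysate was spun on a CsCl step gradient at 100,000 × g for 24 h at 20 °C. Fractions were measured by A260 and slot-blotted. Topo I, IIα or IIβ was immunodetected by chemiluminescence and expressed as T/C% per DNA content. Three experiments.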

[12] = molecular target: DNA topoisomerase 2-beta (Homo sapiens) (UniProt Q02880); test: Inhibition of topoisomerase 2beta in human A431 cells assessed as DNA peak fractions level after 1 hr by ICE assay; format: cell-based; settings: A-431; procedure, shortened: as §3
[13] = molecular target: DNA topoisomerase 2-alpha (Homo sapiens) (UniProt P11388); test: Inhibition of topoisomerase 2alpha in human A431 cells assessed as DNA peak fractions level after 1 hr by ICE assay; format: cell-based; settings: A-431; procedure, shortened: as §3

DNA topoisomerase 2-beta (Homo sapiens), sequence (Q02880 whole entry): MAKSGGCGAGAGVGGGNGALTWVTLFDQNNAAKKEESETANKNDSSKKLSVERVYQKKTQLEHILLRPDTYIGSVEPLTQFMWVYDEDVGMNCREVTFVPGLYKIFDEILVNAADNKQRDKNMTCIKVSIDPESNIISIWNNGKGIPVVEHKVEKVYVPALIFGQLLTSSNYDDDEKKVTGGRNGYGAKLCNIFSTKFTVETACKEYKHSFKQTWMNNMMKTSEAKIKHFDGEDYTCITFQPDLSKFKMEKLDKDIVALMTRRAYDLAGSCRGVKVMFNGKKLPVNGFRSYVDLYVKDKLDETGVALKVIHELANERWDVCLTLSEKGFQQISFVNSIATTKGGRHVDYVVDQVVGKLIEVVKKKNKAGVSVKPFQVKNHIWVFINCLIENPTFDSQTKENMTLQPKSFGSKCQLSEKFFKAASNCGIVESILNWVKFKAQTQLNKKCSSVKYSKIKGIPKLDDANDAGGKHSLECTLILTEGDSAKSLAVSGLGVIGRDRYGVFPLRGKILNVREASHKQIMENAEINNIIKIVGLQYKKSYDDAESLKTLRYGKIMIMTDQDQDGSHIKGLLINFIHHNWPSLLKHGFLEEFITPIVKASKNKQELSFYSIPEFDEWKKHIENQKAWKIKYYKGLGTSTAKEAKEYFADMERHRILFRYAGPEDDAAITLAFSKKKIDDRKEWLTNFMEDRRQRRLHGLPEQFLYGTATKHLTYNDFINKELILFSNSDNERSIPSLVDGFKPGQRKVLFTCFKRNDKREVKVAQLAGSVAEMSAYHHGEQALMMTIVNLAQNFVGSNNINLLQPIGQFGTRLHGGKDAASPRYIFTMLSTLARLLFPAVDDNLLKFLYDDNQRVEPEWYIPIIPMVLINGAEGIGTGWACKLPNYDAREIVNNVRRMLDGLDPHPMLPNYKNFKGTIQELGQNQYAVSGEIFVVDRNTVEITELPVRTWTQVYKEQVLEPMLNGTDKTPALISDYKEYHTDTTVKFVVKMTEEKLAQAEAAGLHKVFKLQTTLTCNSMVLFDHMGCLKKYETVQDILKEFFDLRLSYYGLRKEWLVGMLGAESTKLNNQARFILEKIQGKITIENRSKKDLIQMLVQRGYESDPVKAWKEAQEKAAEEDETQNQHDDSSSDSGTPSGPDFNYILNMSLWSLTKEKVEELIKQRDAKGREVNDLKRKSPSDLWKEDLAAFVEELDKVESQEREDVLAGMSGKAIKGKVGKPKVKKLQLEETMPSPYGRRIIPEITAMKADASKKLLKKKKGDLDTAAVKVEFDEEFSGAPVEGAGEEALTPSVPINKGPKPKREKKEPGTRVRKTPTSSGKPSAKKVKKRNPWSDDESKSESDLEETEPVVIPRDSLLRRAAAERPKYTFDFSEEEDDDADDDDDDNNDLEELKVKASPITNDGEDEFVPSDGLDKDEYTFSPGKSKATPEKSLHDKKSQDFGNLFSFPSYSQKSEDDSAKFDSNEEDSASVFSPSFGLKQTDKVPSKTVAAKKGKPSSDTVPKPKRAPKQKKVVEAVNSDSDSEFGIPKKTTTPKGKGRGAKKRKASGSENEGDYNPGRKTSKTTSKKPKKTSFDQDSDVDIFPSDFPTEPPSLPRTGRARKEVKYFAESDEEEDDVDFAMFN
DNA topoisomerase 2-alpha (Homo sapiens), sequence (P11388 whole entry): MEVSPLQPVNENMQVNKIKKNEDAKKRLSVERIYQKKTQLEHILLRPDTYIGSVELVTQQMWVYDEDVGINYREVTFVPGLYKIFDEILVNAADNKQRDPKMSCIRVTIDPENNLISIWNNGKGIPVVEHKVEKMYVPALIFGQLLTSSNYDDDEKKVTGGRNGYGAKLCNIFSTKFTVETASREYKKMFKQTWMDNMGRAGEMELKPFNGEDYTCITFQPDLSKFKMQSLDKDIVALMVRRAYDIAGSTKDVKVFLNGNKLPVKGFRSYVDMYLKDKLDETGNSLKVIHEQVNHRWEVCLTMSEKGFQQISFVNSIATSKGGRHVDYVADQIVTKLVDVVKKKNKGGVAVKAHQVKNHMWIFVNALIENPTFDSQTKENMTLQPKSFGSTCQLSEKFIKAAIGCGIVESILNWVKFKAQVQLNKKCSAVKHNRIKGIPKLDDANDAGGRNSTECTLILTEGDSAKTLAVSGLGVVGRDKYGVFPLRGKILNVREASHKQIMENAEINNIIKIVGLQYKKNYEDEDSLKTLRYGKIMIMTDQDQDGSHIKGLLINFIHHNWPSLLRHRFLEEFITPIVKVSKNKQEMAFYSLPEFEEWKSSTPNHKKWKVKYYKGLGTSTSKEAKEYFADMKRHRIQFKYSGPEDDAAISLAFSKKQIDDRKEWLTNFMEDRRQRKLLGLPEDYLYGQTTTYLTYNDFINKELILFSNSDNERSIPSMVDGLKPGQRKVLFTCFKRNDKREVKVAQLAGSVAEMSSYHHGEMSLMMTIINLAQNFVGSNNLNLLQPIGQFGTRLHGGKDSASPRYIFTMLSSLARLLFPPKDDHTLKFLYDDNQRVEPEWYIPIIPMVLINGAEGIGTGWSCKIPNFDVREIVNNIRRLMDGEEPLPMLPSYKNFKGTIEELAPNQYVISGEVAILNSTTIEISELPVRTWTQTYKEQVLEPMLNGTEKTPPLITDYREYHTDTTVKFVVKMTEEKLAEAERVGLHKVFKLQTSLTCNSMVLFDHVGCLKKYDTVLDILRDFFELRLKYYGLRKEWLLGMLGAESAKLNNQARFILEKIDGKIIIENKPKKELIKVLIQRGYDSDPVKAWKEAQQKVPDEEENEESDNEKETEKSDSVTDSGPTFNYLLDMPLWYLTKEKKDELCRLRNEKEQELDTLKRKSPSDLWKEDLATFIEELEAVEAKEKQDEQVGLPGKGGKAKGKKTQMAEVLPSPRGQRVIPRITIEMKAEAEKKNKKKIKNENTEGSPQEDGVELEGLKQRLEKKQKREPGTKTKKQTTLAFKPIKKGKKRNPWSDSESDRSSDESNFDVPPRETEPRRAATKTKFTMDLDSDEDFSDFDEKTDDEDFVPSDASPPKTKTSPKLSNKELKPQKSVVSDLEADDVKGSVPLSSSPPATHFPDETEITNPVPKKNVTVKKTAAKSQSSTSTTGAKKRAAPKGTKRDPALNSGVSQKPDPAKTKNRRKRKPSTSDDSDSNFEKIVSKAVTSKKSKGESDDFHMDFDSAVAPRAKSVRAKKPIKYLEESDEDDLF

Row | inhibition [3] | inhibition [7] | SMILES | IC50 [4] [µM] | other results
1 | Active | – | COc1ccc2c(c1)c1cc3c(cc1c[n+]2C)OCO3 | 0.9 | inhibition [1]: Active; inhibition [2]: Active
2 | – | inactive | COc1ccc2c[n+](C)c3ccc(O)cc3c2c1 | 8.4 | inhibition [5]: inactive; inhibition [6]: inactive
3 | – | inactive | COc1cc2cnc3ccc(O)cc3c2cc1OC | 26 | –
4 | Active | – | C[n+]1cc2cc3c(cc2c2ccccc21)OCO3 | 1.9 | inhibition [5]: inactive; inhibition [6]: inactive
5 | – | – | COc1cc2c[n+](C)c3ccc(O)cc3c2cc1OC | 18.8 | inhibition [8]: inactive; inhibition [9]: inactive; inhibition [10]: Active
6 | Active | – | COc1ccc2c(c1)c1cc(OC)c(OC)cc1c[n+]2C | 7.8 | inhibition [9]: Active
7 | Active | – | COc1ccc2c(c1)c[n+](C)c1ccc(O)cc21 | 5.4 | inhibition [8]: inactive; inhibition [9]: inactive
8 | – | inactive | COc1ccc2ncc3cc(OC)c(OC)cc3c2c1 | 41.1 | –
9 | Active | – | C[n+]1cc2cc3c(cc2c2cc(O)ccc21)OCO3 | 1.6 | inhibition [1]: Active; inhibition [2]: Active
10 | – | inactive | COc1ccc2ncc3cc4c(cc3c2c1)OCO4 | 12.1 | –
11 | – | inactive | c1ccc2c(c1)ncc1cc3c(cc12)OCO3 [TRISPHAERIDINE] | 12 | –
12 | Active | – | Oc1cc2c3c(c1)c1cc4c(cc1c[n+]3CC2)OCO4 [LYCOBETAINE] | 3.2 | inhibition [1]: Active; inhibition [2]: Active; Activity [11]: inactive; inhibition [12]: Dose-dependent effect; inhibition [13]: Dose-dependent effect
13 | – | inactive | COc1ccc2c(cnc3ccc(O)cc32)c1 | > 50 | –
14 | – | inactive | Oc1ccc2ncc3cc4c(cc3c2c1)OCO4 | 17.3 | –
15 | Active | – | COc1ccc2c(c1)c1ccccc1c[n+]2C | 4 | inhibition [8]: Active; inhibition [9]: Active
16 | – | inactive | COc1ccc2cnc3ccc(O)cc3c2c1 | 40.6 | –
